{"source": "paper PMC9340768", "about": "(Journal of Medicinal Chemistry, 2022)", "key": {"[1]": {"tested_on": "human PBMCs cocultured with HT1376", "test": "PBMC/HT1376 coculture cytokine secretion assay", "type": "cell-based", "conditions": "anti-CD3 stimulated PBMCs with HT1376", "method_in_brief": "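Frozen healthy-donor human PBMCs were thawed, washed in PBS with benzonase and resuspended in RPMI with 10% heat-inactivated FBS, HEPES and glutamine. PBMCs (1 × 10^6/mL) were plated with tumor cells (1 × 10^5/mL) at 10:1, stimulated with soluble anti-CD3 OKT3 (100 ng/mL), and given diluted test compound. Incubation was 2 days at 37 °C, 5% CO2. Supernatant IFNγ and IL-2 were measured by Luminex; four-parameter fit, n = 3.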"}, "Thermodynamic solubility": {"test": "Thermodynamic solubility", "type": "physicochemical", "conditions": "pH 7.4"}, "[2]": {"test": "Pharmacokinetics in Sprague-Dawley rats", "conditions": "rat, in vivo, iv, 2 mg/kg, SD rats, 2 mg/kg IV bolus"}, "Nectin-4": {"tested_on": "Nectin-4", "test": "Cross-species binding of the Nectin-4 Bicycle", "design": "species or system mouse, rat, monkey, and human"}, "CD137": {"tested_on": "CD137", "test": "Cross-species binding of the CD137 Bicycle", "design": "species or system human and monkey"}}, "note": "Starred links: 1 amine or outer side, 2 acyl side, 3 side chain; linkers in the order of their positions; H or OH if unused. Positions of bridges follow the written chain, without caps; N, C: chain ends. Non-standard residues stand in square brackets, D forms with d. Residues, ends and D or L forms follow the SMILES beside them. TATA = O=C(CC[*:1])N1CN(C(=O)CC[*:2])CN(C(=O)CC[*:3])C1; tBuAla = CC(C)(C)C[C@H](N)C(=O)O; Nle = CCCC[C@H](N)C(=O)O", "data": [{"molecule": "CCCC[C@@H]1NC(=O)[C@H](Cc2ccc(O)cc2)NC(=O)[C@@H]2CCCN2C(=O)[C@H](CC(=O)O)NC(=O)[C@H](C)NC(=O)[C@H](Cc2ccccc2)NC(=O)[C@@H]2CSCCC(=O)N3CN(CN(C3)C(=O)CCSC[C@@H](C(N)=O)NC1=O)C(=O)CCSCCC(=O)N[C@@H](CC(C)(C)C)C(=O)N1CCC[C@H]1C(=O)N[C@@H](CCC(=O)O)C(=O)N[C@H](CCCCNC(=O)CCc1cn(CCOCCOCCOCCN(CCOCCOCCOCCC(=O)N[C@H]3CSCCC(=O)N4CN5CN(C4)C(=O)CCSC[C@H](NC(=O)[C@@H](CC(=O)O)NC(=O)[C@H](Cc4cccc6ccccc46)NC(=O)[C@@H]4CCCN4C3=O)C(=O)N[C@@H](CCSC)C(=O)N[C@@H](CCCCNC(=N)N)C(=O)N[C@@H](CC(=O)O)C(=O)N[C@@H](Cc3c[nH]c4ccccc34)C(=O)N[C@@H](CO)C(=O)N[C@@H]([C@@H](C)O)C(=O)N3CCC[C@H]3C(=O)N3C[C@H](O)C[C@H]3C(=O)N[C@@H](Cc3c[nH]c4ccccc34)C(=O)N[C@H](C(N)=O)CSCCC5=O)CCOCCOCCOCCn3cc(CCC(=O)NCCCC[C@H]4NC(=O)[C@H](CCC(=O)O)NC(=O)[C@@H]5CCCN5C(=O)[C@H](CC(C)(C)C)NC(=O)CCSCCC(=O)N5CN6CN(C5)C(=O)CCSC[C@H](NC(=O)[C@H](Cc5ccc(O)cc5)NC(=O)[C@@H]5CCCN5C4=O)C(=O)N[C@@H](Cc4ccccc4)C(=O)N[C@@H](C)C(=O)N[C@@H](CC(=O)O)C(=O)N4CCC[C@H]4C(=O)N[C@@H](Cc4ccc(O)cc4)C(=O)N[C@@H](CCCC)C(=O)N[C@H](C(N)=O)CSCCC6=O)nn3)nn1)C(=O)N1CCC[C@H]1C(=O)N[C@@H](Cc1ccc(O)cc1)C(=O)N2", "note": "[BCY12587]", "values": [{"measurement": "secretion of proinflammatory cytokines IFNγ and IL-2", "setting": "[1]", "result": "dose-dependent increase"}, {"measurement": "solubility thermodynamic", "setting": "Thermodynamic solubility", "result": 3100, "unit": "µg/mL"}, {"measurement": "clearance", "setting": "[2]; CL (mL/min/kg)", "result": 4.5, "unit": "mL/min/kg"}, {"measurement": "half-life", "setting": "[2]; t½ (h), terminal half-life", "result": 17, "unit": "h"}]}, {"molecule": "CSCC[C@@H]1NC(=O)[C@@H]2CSCCC(=O)N3CN(CN(C3)C(=O)CCSC[C@H](N)C(=O)N3CCC[C@H]3C(=O)N[C@@H](Cc3cccc4ccccc34)C(=O)N[C@H](CC(=O)O)C(=O)N2)C(=O)CCSC[C@@H](C(N)=O)NC(=O)[C@H](Cc2c[nH]c3ccccc23)NC(=O)[C@@H]2C[C@@H](O)CN2C(=O)[C@@H]2CCCN2C(=O)[C@H]([C@@H](C)O)NC(=O)[C@H](CO)NC(=O)[C@H](Cc2c[nH]c3ccccc23)NC(=O)[C@H](CC(=O)O)NC(=O)[C@H](CCCCNC(=N)N)NC1=O", "note": "[BCY8116]", "values": [{"measurement": "species cross-reactivity of binding to Nectin-4", "setting": "Nectin-4", "result": "binds to mouse, rat, monkey, and human Nectin-4"}]}, {"molecule": "CCCC[C@@H]1NC(=O)[C@H](Cc2ccc(O)cc2)NC(=O)[C@@H]2CCCN2C(=O)[C@H](CC(=O)O)NC(=O)[C@H](C)NC(=O)[C@H](Cc2ccccc2)NC(=O)[C@@H]2CSCCC(=O)N3CN(CN(C3)C(=O)CCSC[C@@H](C(=O)N[C@@H](C)C(N)=O)NC1=O)C(=O)CCSC[C@H](NC(C)=O)C(=O)N[C@@H](CC(C)(C)C)C(=O)N1CCC[C@H]1C(=O)N[C@@H](CCC(=O)O)C(=O)N[C@H](CCCCN)C(=O)N1CCC[C@H]1C(=O)N[C@@H](Cc1ccc(O)cc1)C(=O)N2", "note": "[BCY8928] (Ac-C[tBuAla]PE[dK]PYCFADPY[Nle]CA-NH2; linker 1-8-15 via TATA)", "values": [{"measurement": "species cross-reactivity of binding to CD137", "setting": "CD137", "result": "binds only to human and monkey CD137"}]}]}
